One may read the IC50 as the concentration that inhibits the measured activity by half. A lower IC50 goes with higher potency. One may read the MIC as the lowest concentration that inhibits growth of the organism. Lower therefore signals a more susceptible organism. In general, half-life refers to how long it takes for the measured level to halve. Low readings indicate fast loss, high ones slow loss. The term mortality denotes the percentage killed.

Data set [1] concerns K562. Kind of data set: Cytotoxicity against human K562 cells measured after 72 hrs by MTT assay. The data set is classed as functional, cell-based. The conditions noted are these: K562, 72 h. (In general: Formazan colour is commonly taken as a measure of viable cells.)
Another data set deals with Staphylococcus aureus. Kind of data set: Antibacterial activity against Staphylococcus aureus measured after 24 hrs by turbidimetric based microdilution method. The data set is classed as functional. The gist of the method: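 S. aureus grown 18 h at 37 °C in MH broth, diluted 50-fold and regrown to OD600 0.8–1.0, then diluted ten-fold serially to about 1 × 10^4 CFU/mL. Compounds two-fold serially diluted, 64 to 0.0625 µg/mL. MIC read by visual turbidity after 24 h at 37 °C.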
In general terms: Broth dilution looks for growth in wells or tubes with falling amounts of substance.

Data set [2] is described as follows: Half life in Sprague-Dawley rat plasma at 1 mg/ml by HPLC analysis. The data set is classed as ADME, cell-free. The gist of the method:
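SD rat plasma diluted to 50% in water, prewarmed to 37 °C. 40 µL of a 1 mg/mL ACN stock added per 1 mL plasma. Samples taken at 0–1440 min, proteins precipitated with ACN containing internal standard, centrifuged. Supernatant quantified by C18 HPLC using the internal standard method.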

Data set [3] in a line: Stability of the compound at -20 degreeC incubated for one month. The data set is classed as physicochemical. The conditions noted are these: 730.5 h.
For data set [4], the system named is MCF7. Kind of data set: Cytotoxicity against human MCF7 cells incubated for 72 hrs under normoxic condition by MTT assay. The data set is classed as functional, cell-based. Conditions: MCF7, 72 h. In short, it runs like this:
(§1)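 MCF-7 cells seeded at 2 × 10^4 cells/100 µL in duplicate and preincubated 24 h. Serial dilutions added, then 72 h at 20% O2 (normoxia) or 1% O2 (hypoxia, modular chamber). Viability by MTT under normoxia. Values are mean ± SD of three independent experiments.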

Data set [5] deals with MCF7. Kind of data set: Cytotoxicity against human MCF7 cells incubated for 72 hrs under hypoxic condition by MTT assay. The data set is classed as functional, cell-based. Conditions: MCF7, 72 h. The gist of the method: as §1
Data set [6] concerns MCF7. Kind of data set: Selectivity index, ratio of IC50 for human MCF7 cells under hypoxic condition to IC50 for human MCF7 cells under normoxic condition. The data set is classed as functional. The gist of the method:
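Index computed as IC50(hypoxia)/IC50(normoxia) in MCF-7 cells, each from a 72 h MTT assay at 1% or 20% O2.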

For data set [7], the system named is K562. Kind of data set: Induction of apoptosis in human K562 cells at 0.5 to 2 uM measured after 24 to 48 hrs by Annexin V-FITC/propidium iodide staining based flow cytometry. The data set is classed as functional, cell-based. The gist of the method: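 K562 cells seeded at 1 × 10^5 per well and treated 24 h and 48 h. Cells washed in PBS, resuspended in binding buffer, stained in the dark with annexin V-FITC and PI for 15 min, then analysed by flow cytometry within 1 h. Values are mean ± SD of three independent experiments.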
(In general: Flow cytometry measures light scatter and fluorescence of single cells or particles in a stream.)

Data set [8] is described as follows: Toxicity in wild-type zebrafish AB assessed as mortality at 0.8 ug/ml. Set-up: species or system Danio rerio. Conditions: in vivo. The gist of the method: (§2)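 Wild-type AB zebrafish were randomly allocated to wells, 30 fish per well, and exposed to the test agent at a range of concentrations.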
Data set [9] in a line: Toxicity in wild-type zebrafish AB assessed as mortality at 4 ug/ml. Also noted: species or system Danio rerio. Conditions: in vivo. The gist of the method: as §2
Data set [10] in a line: Toxicity in wild-type zebrafish AB assessed as mortality at 20 ug/ml. Conditions: in vivo. Set-up: species or system Danio rerio. In short, it runs like this: as §2
Data set [11] can be described thus: Toxicity in wild-type zebrafish AB assessed as mortality at 50 ug/ml. Also noted: species or system Danio rerio. The conditions noted are these: in vivo. In short, it runs like this: as §2
The next data set is filed under the species Danio rerio. Kind of data set: Toxicity in wild-type zebrafish AB assessed as mortality at 100 ug/ml. Conditions: in vivo. The gist of the method: as §2
For data set [12], the system named is K562. Kind of data set: Cytotoxicity against CM-Dil-labeled human K562 cells xenografted in wild-type zebrafish AB assessed as cell growth inhibition at 5.6 ug/ml measured after 2 days by fluorescence microscopic method relative to control. The data set is classed as functional. The gist of the method:
(§3)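 Wild-type AB zebrafish at 2 dpf yolk-injected with about 200 CM-DiI-labelled K562 cells, held at 35 °C to 3 dpf. Single waterborne dose in 0.1% DMSO aqueous solution, 30 fish per well. Then 2 days at 35 °C. 10 fish imaged by fluorescence microscopy and tumour-cell fluorescence intensity compared with vehicle control.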

Data set [13] has as its system K562. Kind of data set: Cytotoxicity against CM-Dil-labeled human K562 cells xenografted in wild-type zebrafish AB assessed as cell growth inhibition at 16.7 ug/ml measured after 2 days by fluorescence microscopic method relative to control. The data set is classed as functional. The gist of the method: as §3
For data set [14], the system named is K562. Kind of data set: Cytotoxicity against CM-Dil-labeled human K562 cells xenografted in wild-type zebrafish AB assessed as cell growth inhibition at 50 ug/ml measured after 2 days by fluorescence microscopic method relative to control. The data set is classed as functional. The gist of the method: as §3

Active and inactive are the calls of the source. The calls are words filed in the database; no cut-off is given here. Bounds are passed on as bounds.

Consider `C=C1/C=C/C(=O)N[C@H](C)C(=O)N[C@@H](C(C)C)C(=O)O[C@@H]([C@H](C)CCCCCC)[C@H](CCO[Si](c2ccccc2)(c2ccccc2)C(C)(C)C)C(=O)N1`, for which the figures for the IC50 in the data set on K562 [1], with MCF7 [4] and with MCF7 [5] were 0.64 µM, 6.26 µM and 6.81 µM, respectively. Further, the MIC in the data set on Staphylococcus aureus is > 64 µg/mL. This molecule had a half-life at 1 mg/ml in [2] of 14.3 h. The Stability entry in [3] is listed as “Stable”. Besides, the “Ratio IC50” value with MCF7 [6] is 1.09. In addition, the outcome with K562 [7] was Active. In addition, the mortality at 0.8 ug/ml in data set [8] came to 0%. In data set [9], the mortality at 4 ug/ml worked out at 0%. Besides, in data set [10], the mortality at 20 ug/ml is 0%. Besides, the mortality at 50 ug/ml in [11] is 0%. Besides, the mortality entry in the data set filed under Danio rerio is “Nd(Insoluble)”. Besides, the “growth inhibition (GI)” value in the data set with K562 [12] was 66%; in the data set on K562 [13], 70%; in the data set on K562 [14] it was 75%.
